Measurements gathered from unrelated publications.
Compare with care: the assays were run in different laboratories.
Target: Dual specificity mitogen-activated protein kinase kinase 2 (MAP2K2, Homo sapiens, UniProt P36507)

CO[C@@H]1[C@H](N(C)C(=O)c2ccccc2)C[C@H]2O[C@]1(C)n1c3ccccc3c3c4c(c5c6ccccc6n2c5c31)C(=O)NC4  inhibition (enzyme activity, inhibitor; 1 µM): 20%
CCCCC(=O)Nc1ccc(-c2ccc3ncn(CCC)c(=O)c3c2)cn1  remaining binding (binding, competition with immobilised ligand; 0.5 µM): 68%
COc1ccc2[nH]c3c4[nH]c5ccc(OC)cc5c4c4c(c3c2c1)C(=O)NC4=O  remaining binding (binding, competition with immobilised ligand; 1 µM): 59%
C=CC(=O)N1CCC([C@@H]2CCNc3c(C(N)=O)c(-c4ccc(Oc5ccccc5)cc4)nn32)CC1  inhibition (enzyme activity, inhibitor; 1 µM): 99%
N#Cc1ccc(NC(=O)Nc2ccccc2)cc1  remaining binding (cell-free assay, competition with immobilised ligand; 25 µM): 64%
CC(C)S(=O)(=O)c1ccc2nccc(Nc3ccc4sc(C5CCCC5)nc4c3)c2c1  activity vs control (enzyme activity, inhibitor; 1 µM): 98%
CN1CCN(C(=O)c2ccc(NC(=O)Nc3ccc(N(C)c4ccnc(Nc5ccc(CS(C)(=O)=O)cc5)n4)cc3)cc2)CC1  remaining binding (binding, competition with immobilised ligand; 1 µM): 40%
Cc1cc(O)c(-c2ccc([C@@H](C)CN(C)C)cc2)c2c1[nH]c(=O)c1sccc12  inhibition (enzyme activity, inhibitor; 0.1 µM): 24.2%
C#Cc1cc(-c2cc(Nc3nc(N[C@@H](C)c4ccc(F)cn4)ncc3Cl)n[nH]2)ccc1C=O  inhibition (enzyme activity, inhibitor; 0.2 µM): 20.9%
COc1ccc2oc(-c3ccc4nc(N)oc4c3)c/c(=N\c3ccccc3NC(=O)CCN)c2c1  remaining binding (binding; 1 µM): 106%
